Reference: ChEMBL document CHEMBL1146073, “A pyridazine series of alpha2/alpha3 subtype selective GABA A agonists for the treatment of anxiety” (J Med Chem, 2006)
pKi: −log10 of the molar value.

Legend:
[1] = target: GABA-A receptor; alpha-3/beta-3/gamma-2 (Homo sapiens) (UniProt P18507+P28472+P34903); test: Efficacy against recombinant human GABA-Aalpha3 plus beta-3-gamma-2 expressed in L(tk-) cells by whole cell patch clamp method relative to chlordiazepoxide; type: functional, cell-based
Procedure, shortened: (§1)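 Whole-cell patch clamp on αxβ3γ2 receptors stably expressed in L(tk-) cells, measuring the effect on current evoked by an EC20-equivalent of GABA. Reported relative to full agonist chlordiazepoxide (=1.0), or as direct percent modulation of the EC20 control, with inverse agonism given as percent. Mean of at least four independent experiments.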

[2] = target: GABA-A receptor; alpha-5/beta-3/gamma-2 (Homo sapiens) (UniProt P18507+P28472+P31644); test: Efficacy against recombinant human GABA-Aalpha5 plus beta-3-gamma-2 expressed in L(tk-) cells by whole cell patch clamp method relative to chlordiazepoxide; type: functional, cell-based; procedure, shortened: as §1
[3] = Half life in rat; type: ADME, organism-based; conditions: in vivo
Procedure, shortened: (§2)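 Pharmacokinetics from six animals per species: three dosed iv and three dosed po.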

[4] = Oral bioavailability in rat; type: ADME, organism-based; conditions: in vivo; procedure, shortened: as §2
[5] = target: GABA-A receptor; alpha-2/beta-3/gamma-2 (Homo sapiens) (UniProt P18507+P28472+P47869); test: Efficacy against recombinant human GABA-Aalpha2 plus beta-3-gamma-2 expressed in L(tk-) cells by whole cell patch clamp method relative to chlordiazepoxide; type: functional, cell-based; procedure, shortened: as §1
[6] = target: T1, GABA-A receptor; alpha-1/beta-3/gamma-2 (Homo sapiens, UniProt P14867+P18507+P28472); test: Displacement of [3H]Ro-151788 from recombinant human GABA-Aalpha1 receptor plus beta3gamma2; type: protein-complex assay
T1 sequence (P14867 whole entry): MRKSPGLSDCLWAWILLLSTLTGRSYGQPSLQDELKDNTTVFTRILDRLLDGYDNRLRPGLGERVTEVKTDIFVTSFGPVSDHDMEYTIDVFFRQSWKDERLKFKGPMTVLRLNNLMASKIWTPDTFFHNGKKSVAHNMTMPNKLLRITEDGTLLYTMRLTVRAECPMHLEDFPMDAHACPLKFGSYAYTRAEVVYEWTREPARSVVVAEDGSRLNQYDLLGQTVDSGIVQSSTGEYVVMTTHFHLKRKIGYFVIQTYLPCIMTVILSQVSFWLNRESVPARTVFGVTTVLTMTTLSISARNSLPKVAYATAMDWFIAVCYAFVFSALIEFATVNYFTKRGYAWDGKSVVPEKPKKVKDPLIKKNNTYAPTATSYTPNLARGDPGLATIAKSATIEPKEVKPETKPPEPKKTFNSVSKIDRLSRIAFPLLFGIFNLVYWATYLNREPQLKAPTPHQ
T1 sequence (P18507 whole entry): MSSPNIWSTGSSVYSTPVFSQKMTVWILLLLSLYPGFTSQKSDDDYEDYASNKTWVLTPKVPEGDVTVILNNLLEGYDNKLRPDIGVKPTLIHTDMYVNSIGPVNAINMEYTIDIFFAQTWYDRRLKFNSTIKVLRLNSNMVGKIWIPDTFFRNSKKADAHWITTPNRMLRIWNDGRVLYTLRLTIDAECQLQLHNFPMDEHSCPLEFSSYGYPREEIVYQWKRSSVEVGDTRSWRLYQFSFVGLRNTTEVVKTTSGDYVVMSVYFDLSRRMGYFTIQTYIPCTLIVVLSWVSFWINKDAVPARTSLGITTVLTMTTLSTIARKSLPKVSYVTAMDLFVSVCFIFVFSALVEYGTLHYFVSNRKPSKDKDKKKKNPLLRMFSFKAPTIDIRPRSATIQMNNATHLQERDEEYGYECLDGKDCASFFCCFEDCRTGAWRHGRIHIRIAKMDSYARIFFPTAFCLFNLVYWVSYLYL
T1 sequence (P28472 whole entry): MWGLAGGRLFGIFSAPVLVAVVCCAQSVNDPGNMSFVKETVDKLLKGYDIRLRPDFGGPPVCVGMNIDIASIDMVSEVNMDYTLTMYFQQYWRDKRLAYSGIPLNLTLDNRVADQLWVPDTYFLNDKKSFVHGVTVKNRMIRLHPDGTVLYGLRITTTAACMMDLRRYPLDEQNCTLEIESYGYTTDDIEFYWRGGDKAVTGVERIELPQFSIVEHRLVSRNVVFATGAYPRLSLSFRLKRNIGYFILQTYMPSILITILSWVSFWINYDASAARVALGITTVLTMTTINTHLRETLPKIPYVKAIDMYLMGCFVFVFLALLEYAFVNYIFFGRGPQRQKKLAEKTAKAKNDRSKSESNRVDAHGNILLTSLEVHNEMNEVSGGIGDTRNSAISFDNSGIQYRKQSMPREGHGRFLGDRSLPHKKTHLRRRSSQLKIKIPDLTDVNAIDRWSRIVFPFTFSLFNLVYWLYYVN
Procedure, shortened: (§3)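 Benzodiazepine-site binding on stably transfected αxβ3γ2 receptors (x = 1, 2, 3 or 5). Inhibition curves run with [3H]Ro15-1788 at roughly twice its Kd. Ki derived by Cheng-Prusoff equation. Mean of three to six determinations.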

[7] = target: T2, GABA-A receptor; alpha-5/beta-3/gamma-2 (Homo sapiens, UniProt P18507+P28472+P31644); test: Displacement of [3H]Ro-151788 from recombinant human GABA-Aalpha5 receptor plus beta3gamma2; type: protein-complex assay; procedure, shortened: as §3
T2 sequence (P18507 whole entry): T1 sequence (P18507 whole entry)
T2 sequence (P28472 whole entry): T1 sequence (P28472 whole entry)
T2 sequence (P31644 whole entry): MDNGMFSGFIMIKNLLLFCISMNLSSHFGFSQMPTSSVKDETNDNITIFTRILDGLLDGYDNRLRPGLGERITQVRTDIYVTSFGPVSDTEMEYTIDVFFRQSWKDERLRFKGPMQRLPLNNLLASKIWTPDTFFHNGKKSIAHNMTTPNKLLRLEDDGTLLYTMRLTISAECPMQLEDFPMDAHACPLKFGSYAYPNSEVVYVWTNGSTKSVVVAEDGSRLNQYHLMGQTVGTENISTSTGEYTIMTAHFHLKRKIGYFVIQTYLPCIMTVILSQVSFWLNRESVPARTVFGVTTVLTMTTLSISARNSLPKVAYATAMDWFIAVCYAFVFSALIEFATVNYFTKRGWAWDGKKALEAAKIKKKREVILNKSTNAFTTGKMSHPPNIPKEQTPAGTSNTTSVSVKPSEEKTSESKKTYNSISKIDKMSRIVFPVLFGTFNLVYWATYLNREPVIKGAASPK

[8] = Stability in rat assessed as liver microsomal turnover; type: ADME, Microsome; conditions: liver microsomes, read-out: Stability
Procedure, shortened: (§4)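 Test compound at 1 µM, with diazepam as control, incubated 0.25 h with pooled liver microsomes at 0.5 mg/mL protein. Compound remaining quantified by LC/MS/MS. Turnover is the mean of three determinations.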

[9] = Stability in human assessed as liver microsomal turnover; type: ADME, Microsome; conditions: liver microsomes, read-out: Stability; procedure, shortened: as §4
[10] = target: GABA-A receptor; alpha-1/beta-3/gamma-2 (Homo sapiens) (UniProt P14867+P18507+P28472); test: Efficacy against recombinant human GABA-Aalpha1 plus beta-3-gamma-2 expressed in L(tk-) cells by whole cell patch clamp method; type: functional, cell-based; procedure, shortened: as §1
[11] = Stability in dog assessed as liver microsomal turnover; type: ADME, Canis lupus familiaris; conditions: liver microsomes, read-out: Stability; procedure, shortened: as §4

| Structure (SMILES) | Efficacy [1] | Efficacy [2] | half-life [3] [h] | bioavailability [4] [%] | Efficacy [5] | pKi [6] | pKi [7] | metabolised [8] [%] | metabolised [9] [%] | Efficacy [10] [%] | metabolised [11] [%] |
| --- | --- | --- | --- | --- | --- | --- | --- | --- | --- | --- | --- |
| Fc1cnc(-c2cc(-c3ccc(F)c(-c4ncccc4F)c3)cnn2)c(F)c1 | 0.7 | 0.4 | 10 | 100 | 0.43 | 9.30 | 8.55 | < 5 | 6 | -0.8 |  |
| Fc1cnc(-c2cc(-c3cnnc(-c4c(F)cncc4F)c3)ccc2F)c(F)c1 | 0.39 |  | 1.6 | 50 | 0.28 | 8.74 | 8.22 | 5 | 3 | -3 | 4 |
| Fc1cnc(-c2cc(-c3ccc(F)c(-c4ncc(F)cc4F)c3)cnn2)c(F)c1 | 0.44 | 0.01 | 53 | 88 | 0.12 | 8.82 | 7.92 | 3 | 3 | -7 | 8 |
| Fc1cnc(-c2cc(-c3cnnc(-c4c(F)cc(F)cc4F)c3)ccc2F)c(F)c1 | 0.4 | 0.14 |  |  | 0.36 | 8.59 | 8.29 | 4 | 7 | -9 | 0 |
